# Results from different studies.
# Protocols differ between the studies behind these lines.
# Target: Aurora kinase B (AURKB, Homo sapiens, UniProt Q96GD4)
SMILES,read-out,mode,method,concentration,quantity,value
CN(C)C1CCN(CC#Cc2nn(C3CCCC3)c3nc(NCc4ccccc4)ncc23)C1 (centres unmarked),enzyme activity,inhibitor,FRET,0.1 µM,inhibition,8%
c1cc(CN2CCOCC2)cc(Nc2ncc(C3CC3)c(NCCc3c[nH]cn3)n2)c1,enzyme activity,inhibitor,radiometric,1 µM,remaining activity,2%
c1ccc(N2CCN(Cc3nc4ccccc4[nH]3)CC2)nc1,cell-free assay,,competition with immobilised ligand,1 µM,remaining binding,18%
Cc1cc(NC(=O)c2cccc3cc(-c4cccc5[nH]nc(N)c45)ccc23)ccc1F,enzyme activity,inhibitor,,0.1 µM,activity vs control,12%
CN(C)S(=O)(=O)c1ccc2c(c1)/C(=C/c1cc3c([nH]1)CCCC3)C(=O)N2,cell-free assay,,,0.5 µM,remaining signal,11%
C=CC(=O)Nc1cc(Nc2nccc(Nc3cc(Cl)c(F)cc3C(C)(C)O)n2)c(OC)cc1N1CC[C@@H](N(C)C)C1,enzyme activity,inhibitor,,1 µM,inhibition,10%
CC/C(=N\NC(=O)NCc1cccc(O)c1)c1ccc(O)c(C)c1O,enzyme activity,inhibitor,,0.1 µM,inhibition,2.9%
Cc1nn(CC(F)(F)F)cc1Nc1ncc(C2CC2)c(NCCCNC(=O)C2CCC2)n1,enzyme activity,inhibitor,radiometric,1 µM,remaining activity,102%
CN1CC(Oc2cnc(C#N)cc2-c2ccn3nc(NC(=O)C4CC4)cc3c2)C1,enzyme activity,inhibitor,,1 µM,inhibition,1%
CCN(CC)CCNC(=O)c1c(C)[nH]c(/C=C2\C(=O)Nc3ccc(F)cc32)c1C,cell-free assay,,,0.5 µM,remaining signal,48.7%
CN(C)CC#Cc1ccc(OCCCc2sc(N3CCc4cccc(C(=O)Nc5nc6ccccc6s5)c4C3)nc2C(=O)O)c(F)c1,cell-free assay,,competition with immobilised ligand,1 µM,remaining binding,79%
C#Cc1cccc(Nc2ncnc3cc(OCCOC)c(OCCOC)cc23)c1,enzyme activity,inhibitor,,0.5 µM,activity vs control,74.7%
CC(=O)c1c(NS(C)(=O)=O)c2cc(-c3ccc(Cl)cc3)c(-c3ccc(Cl)cc3Cl)nc2n(C)c1=O,cell-free assay,,competition with immobilised ligand,1 µM,remaining binding,100%
O=C(CSc1nc2nccnc2c(=O)n1CCc1ccccc1)Nc1nccs1,enzyme activity,inhibitor,,10 µM,inhibition,6%
CO[C@@H](C)c1c(Nc2ccc([C@@H](N(C)C(=O)C3CCS(=O)(=O)CC3)C(F)(F)F)cc2)cnc2cc(Cl)nn12,cell-free assay,,competition with immobilised ligand,1 µM,remaining binding,74%
COc1cc(/C=C/C(=O)CC(=O)/C=C/c2ccc(O)c(OC)c2)ccc1O,enzyme activity,inhibitor,,1 µM,activity vs control,79%
CN(C(=O)c1ccccc1)c1cc(N(C)c2ccc3c(c2)CCc2ccc(C(=O)NCCN4CCOCC4)cc2C3=O)ccc1F,cell-free assay,,competition with immobilised ligand,1 µM,remaining binding,100%
O=C(NCCCNc1nc(Nc2cccc(NC(=O)N3CCCC3)c2)ncc1C1CC1)C1CCC1,enzyme activity,inhibitor,radiometric,1 µM,remaining activity,11%
COc1cccc(CNC(=O)c2nc3scc(COCc4ccc(C(=O)O)cc4)c3c(=O)[nH]2)c1,cell-free assay,,competition with immobilised ligand,1 µM,remaining binding,71.3%
NS(=O)(=O)c1ccc(CNc2ccnc(Nc3cccc(CN4CCOCC4)c3)n2)cc1,enzyme activity,inhibitor,radiometric,1 µM,remaining activity,48%
